The source of these data is ChEMBL document CHEMBL1142697, “Beta-lactam screening by specific residues of the OmpF eyelet” (2005).

In experiment [1] the test system is Klebsiella aerogenes. The experiment can be described thus: Mean lysis diameter was measured against Enterobacter aerogenes EA289 with D121A mutation by standard disk diffusion method on MH agar. It counts as functional. In short, it runs like this:
(§1)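 Porin-deficient, β-lactamase-producing Enterobacter aerogenes EA289 carrying plasmid-borne wild-type OmpF, D113A or D121A. Grown in LB at 37 °C with gentle shaking, with kanamycin (50 µg/mL) or IPTG (1 mM); porin expression checked. Disk diffusion: 3 mL MH broth culture (10^7 bacteria/mL) spread on MH agar, antibiotic disks applied, inhibition diameter (mm) after 24 h at 37 °C. Mean of 3–5 experiments, versus the wild-type OmpF strain.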
(In general: A growth-free zone around the sample is the usual read-out of agar diffusion tests.)

The test system of experiment [2] is Klebsiella aerogenes. Nature of the experiment: Mean lysis diameter of Enterobacter aerogenes EA289 with D113A mutation by standard disk diffusion method on MH agar. In kind it is functional. An outline of the steps: as §1
Experiment [3] has as its system Klebsiella aerogenes. The experiment can be described thus: Mean lysis diameter of wild type Enterobacter aerogenes EA289 with OmpF by standard disk diffusion method on MH agar. In kind it is functional. An outline of the steps: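 EA289 is transformed with a plasmid encoding wild-type OmpF and grown in LB at 37 °C with gentle shaking, with kanamycin (50 µg/mL) or IPTG (1 mM) as needed to keep the plasmid. OmpF expression level is checked. For the disk diffusion test, MH broth culture (10^7 bacteria/mL) is spread on MH agar with antibiotic disks. Zone diameter (mm) is read after 24 h at 37 °C, mean of 3–5 experiments.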

The subject of experiment [4] is Klebsiella aerogenes. Nature of the experiment: Mean lysis diameter of porin deficient Enterobacter aerogenes EA289 by standard disk diffusion method on MH agar. It counts as functional. In short, it runs like this: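 Porin-deficient, β-lactamase-expressing E. aerogenes EA289 is grown in Luria Bertani broth at 37 °C with gentle shaking. An MH broth culture at 10^7 bacteria/mL is spread on MH agar and antibiotic-loaded disks are applied. The inhibition diameter (mm) around each disk is read after 24 h at 37 °C, averaged over three to five experiments.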

The subject of experiment [5] is Escherichia coli. The experiment can be described thus: Bacterial susceptibility induced by D113 mutation in Escherichia coli OmpF. It counts as functional, organism-based. In short, it runs like this:
as §1

Experiment [6] has as its system Escherichia coli. The experiment can be described thus: Bacterial susceptibility induced by D121 mutation in Escherichia coli OmpF. It counts as functional, organism-based. An outline of the steps: as §1

For the molecule `CC1(C)S[C@@H]2[C@H](NC(=O)[C@H](N)c3ccccc3)C(=O)N2[C@H]1C(=O)O` [AMPICILLIN], the Lysis diameter is given as 7 mm in experiment [1], 16 mm in experiment [2], 6 mm in experiment [3] and 6 mm in experiment [4].

In the case of `CO/N=C(\C(=O)N[C@@H]1C(=O)N2C(C(=O)[O-])=C(C[N+]3(C)CCCC3)CS[C@H]12)c1csc(N)n1` [CEFEPIME], the Susceptibility entry in experiment [5] and in experiment [6] was “+/-” each time. For the same molecule, the Lysis diameter was 29 mm in experiment [1], 30 mm in experiment [2], 27 mm in experiment [3] and 19 mm in experiment [4].

Turning to `CO/N=C(\C(=O)N[C@@H]1C(=O)N2C(C(=O)O)=C(COC(C)=O)CS[C@H]12)c1csc(N)n1` [CEFOTAXIME], the Lysis diameter in experiment [1] is 18 mm; in experiment [2], 23 mm; in experiment [3] it was 17 mm; in experiment [4] it was 15 mm.

Consider `CO[C@@]1(NC(=O)Cc2cccs2)C(=O)N2C(C(=O)O)=C(COC(N)=O)CS[C@@H]21` [CEFOXITIN], for which the Lysis diameter is on record as 12 mm in experiment [1], 16 mm in experiment [2], 7 mm in experiment [3] and 6 mm in experiment [4].

For `CO/N=C(\C(=O)N[C@@H]1C(=O)N2C(C(=O)[O-])=C(C[n+]3cccc4c3CCC4)CS[C@H]12)c1csc(N)n1` [CEFPIROME], the Lysis diameter is 31 mm in experiment [1], 31 mm in experiment [2], 26 mm in experiment [3] and 19 mm in experiment [4].

As to `CC(C)(O/N=C(\C(=O)N[C@@H]1C(=O)N2C(C(=O)[O-])=C(C[n+]3ccccc3)CS[C@H]12)c1csc(N)n1)C(=O)O` [CEFTAZIDIME], the Lysis diameter in experiment [1] was 15 mm; in experiment [2], 20 mm; in experiment [3], 11 mm; in experiment [4], 8 mm.
